In ChEMBL document CHEMBL1134773, “Design and synthesis of potent and selective alpha(4)beta(7) integrin antagonists” (J Med Chem, 2001):

Legend:
[1] = target: T1, Integrin alpha-4/beta-7 (Homo sapiens) (UniProt P13612+P26010); test: Ability to inhibit adhesion of alpha4-beta7 integrin expressing 38-beta7 lymphoma cells to chinese hamster ovary (CHO) cells stably transfected with MAdCAM-1; assay type: cell-based
In short: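 38-β7 lymphoma cells (α4β7+) labelled 30 min at 37 °C with 12 μg/mL H33342, then 8×10^5/mL in buffer with 1.0 mM Ca2+/Mg2+. Preincubated 10 min at 37 °C with peptide at 1 mg/mL final. Allowed to adhere 30 min at 37 °C to confluent MAdCAM-1-transfected CHO monolayers (seeded 24 h before). Nonadherent cells removed by inverse centrifugation. Result given as % of medium control, mean of two experiments.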

[2] = target: T1, Integrin alpha-4/beta-7 (Homo sapiens); test: Inhibition of alpha4-beta7 lymphoma cell binding to CHO-VCAM-1 cells.; assay type: cell-based
[3] = target: Integrin alpha-4/beta-1 (Homo sapiens) (UniProt P05556+P13612); test: Inhibition of alpha4-beta1 lymphoma cell binding to CHO-VCAM-1 cells.; assay type: cell-based
PBL = test: Effect on human PBL cell binding to Laminin.; assay type: cell-based
In short: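 Human PBL labelled with H33342 (12 μg/mL, 30 min, 37 °C), resuspended at 8×10^5/mL with 1.0 mM Ca2+ and Mg2+. Peptides at 1 mg/mL final were preincubated with the cells for 10 min at 37 °C. Cells then adhered 30 min at 37 °C to plates coated 16 h at 4 °C with 2 μg/well laminin (pH 9.4 carbonate). Read-out is % of medium control, mean ± SD of ≥3 experiments.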

Integrin alpha-4/beta-7 = target: T2, Integrin alpha-4/beta-7 (Homo sapiens, UniProt P13612+P26010); test: Inhibition of alpha-4-beta-7/MAdCAM interactions; assay type: protein-complex assay
T2 sequence (P13612 whole entry): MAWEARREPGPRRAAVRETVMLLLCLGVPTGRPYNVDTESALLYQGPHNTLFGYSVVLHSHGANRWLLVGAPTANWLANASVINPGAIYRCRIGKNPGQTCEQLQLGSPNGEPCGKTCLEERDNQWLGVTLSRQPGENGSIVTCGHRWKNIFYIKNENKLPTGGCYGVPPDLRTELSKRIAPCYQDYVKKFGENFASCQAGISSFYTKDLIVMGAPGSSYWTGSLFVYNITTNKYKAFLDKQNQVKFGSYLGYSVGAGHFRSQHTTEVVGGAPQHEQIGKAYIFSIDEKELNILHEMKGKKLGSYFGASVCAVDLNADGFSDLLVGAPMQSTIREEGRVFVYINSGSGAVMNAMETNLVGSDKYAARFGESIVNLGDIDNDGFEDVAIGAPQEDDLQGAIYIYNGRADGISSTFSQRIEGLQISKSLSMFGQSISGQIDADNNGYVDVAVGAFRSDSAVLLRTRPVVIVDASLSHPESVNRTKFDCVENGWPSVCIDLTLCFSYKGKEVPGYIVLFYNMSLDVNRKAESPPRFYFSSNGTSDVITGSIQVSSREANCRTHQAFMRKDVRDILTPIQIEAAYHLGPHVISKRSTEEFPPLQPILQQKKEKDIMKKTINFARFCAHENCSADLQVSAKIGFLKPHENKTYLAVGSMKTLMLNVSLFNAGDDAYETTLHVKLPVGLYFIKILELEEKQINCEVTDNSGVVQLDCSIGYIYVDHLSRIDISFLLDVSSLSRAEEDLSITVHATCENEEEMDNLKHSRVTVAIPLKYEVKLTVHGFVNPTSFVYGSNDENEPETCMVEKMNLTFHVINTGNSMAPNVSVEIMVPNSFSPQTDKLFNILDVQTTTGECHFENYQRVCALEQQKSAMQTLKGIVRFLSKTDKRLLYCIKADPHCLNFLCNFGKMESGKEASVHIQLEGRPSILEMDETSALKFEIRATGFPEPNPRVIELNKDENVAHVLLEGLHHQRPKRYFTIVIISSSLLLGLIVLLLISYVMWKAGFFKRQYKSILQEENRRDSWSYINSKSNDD
T2 sequence (P26010 whole entry): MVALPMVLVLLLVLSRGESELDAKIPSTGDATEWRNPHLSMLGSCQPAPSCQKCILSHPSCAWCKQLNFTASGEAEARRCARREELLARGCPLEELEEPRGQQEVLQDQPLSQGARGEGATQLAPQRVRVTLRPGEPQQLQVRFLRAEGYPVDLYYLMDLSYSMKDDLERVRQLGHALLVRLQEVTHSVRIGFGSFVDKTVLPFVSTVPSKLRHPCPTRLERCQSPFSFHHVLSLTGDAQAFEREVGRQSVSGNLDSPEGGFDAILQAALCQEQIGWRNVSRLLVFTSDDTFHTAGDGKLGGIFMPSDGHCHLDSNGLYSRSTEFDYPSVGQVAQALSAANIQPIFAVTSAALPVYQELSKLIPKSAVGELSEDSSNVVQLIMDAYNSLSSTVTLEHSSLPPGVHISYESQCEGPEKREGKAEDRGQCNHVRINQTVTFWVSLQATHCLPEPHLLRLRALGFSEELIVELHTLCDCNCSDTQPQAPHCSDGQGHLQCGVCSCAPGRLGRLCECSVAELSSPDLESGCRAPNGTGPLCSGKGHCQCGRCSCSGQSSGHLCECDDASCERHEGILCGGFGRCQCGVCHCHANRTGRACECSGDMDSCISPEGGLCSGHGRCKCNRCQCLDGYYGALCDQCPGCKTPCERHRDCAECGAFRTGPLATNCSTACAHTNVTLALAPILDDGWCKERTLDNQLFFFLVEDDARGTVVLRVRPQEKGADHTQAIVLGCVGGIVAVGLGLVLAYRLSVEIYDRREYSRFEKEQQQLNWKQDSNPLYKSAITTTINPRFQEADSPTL
In short: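 Plates carried anti-human IgG capture antibody, then 100 ng MAdCAM-Ig (30 min, room temperature), then were blocked 1 h at 37 °C. H33342-labelled 38-β7 cells (8×10^5/mL, Ca2+/Mg2+ 1.0 mM) were preincubated 10 min at 37 °C with peptide. They adhered 30 min at 37 °C, and unbound cells were spun off inversely at 50g. Values are mean ± SD of ≥3 experiments.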

| Compound | Adhesion [1] | Adhesion [2] | Adhesion [3] | Adhesion (PBL) | IC50 (Integrin alpha-4/beta-7) |
| --- | --- | --- | --- | --- | --- |
| CC(C)C[C@@H]1NC(=O)[C@@H](Cc2c[nH]cn2)NC(=O)[C@H]2CCCN2C(=O)[C@@H](CC(=O)O)NC(=O)[C@H]([C@@H](C)O)NC(=O)[C@@H](CC(=O)O)NC1=O | 9% | 27% | 74% | 114% |  |
| CC(C)C[C@H](NC(=O)c1cc2ccccc2cn1)C(=O)N[C@@H](CC(=O)O)C(=O)N[C@H](C(N)=O)[C@@H](C)O |  |  |  |  | 465 µM |
| CC(C)C[C@@H]1NC(=O)[C@@H](Cc2ccccc2)NC(=O)[C@H]2CCCN2C(=O)[C@@H](C)NC(=O)[C@H]([C@@H](C)O)NC(=O)[C@@H](CC(=O)O)NC1=O | 7% | 36% | 109% |  |  |
| CC(C)C[C@@H]1NC(=O)[C@H](Cc2ccc(O)cc2)NC(=O)[C@H]2CCCN2C(=O)[C@H](CC(=O)O)NC(=O)[C@H]([C@@H](C)O)NC(=O)[C@H](CC(=O)O)NC1=O |  |  |  |  | 308 µM |
| CC(C)C[C@@H]1NC(=O)[C@@H](Cc2ccc(O)cc2)NC(=O)[C@H]2CCCN2C(=O)[C@@H](CC(=O)O)NC(=O)[C@H]([C@@H](C)O)NC(=O)[C@@H](CC(=O)O)NC1=O | 3% | 37% | 78% | 111% |  |
| CC(C)C[C@@H]1NC(=O)[C@@H](Cc2ccccc2)NC(=O)[C@H]2CCCN2C(=O)[C@@H](CC(=O)O)NC(=O)[C@H]([C@@H](C)O)NC(=O)[C@@H](CC(=O)O)NC1=O | 3% | 38% | 72% | 95% |  |
| CSCC[C@H]1NC(=O)[C@H]2CCCN2C(=O)[C@@H](CC(=O)O)NC(=O)[C@H]([C@@H](C)O)NC(=O)[C@@H](CC(=O)O)NC(=O)[C@H](CC(C)C)NC1=O | 15% | 36% | 108% | 102% |  |
| CSCC[C@@H]1NC(=O)[C@H]2CCCN2C(=O)[C@H](CC(=O)O)NC(=O)[C@H]([C@@H](C)O)NC(=O)[C@H](CC(=O)O)NC(=O)[C@H](CC(C)C)NC1=O |  |  |  |  | 317 µM |
| CC(C)C[C@@H]1NC(=O)[C@H](Cc2ccccc2)NC(=O)[C@H]2CCCN2C(=O)[C@H](C)NC(=O)[C@H]([C@@H](C)O)NC(=O)[C@H](CC(=O)O)NC1=O |  |  |  |  | 292 µM |
| CC(C)C[C@@H]1NC(=O)[C@H](Cc2c[nH]cn2)NC(=O)[C@H]2CCCN2C(=O)[C@H](CC(=O)O)NC(=O)[C@H]([C@@H](C)O)NC(=O)[C@H](CC(=O)O)NC1=O |  |  |  |  | 301 µM |
| CC(C)C[C@@H]1NC(=O)[C@H](Cc2ccccc2)NC(=O)[C@H]2CCCN2C(=O)[C@H](CC(=O)O)NC(=O)[C@H]([C@@H](C)O)NC(=O)[C@H](CC(=O)O)NC1=O |  |  |  |  | 163 µM |
